What was measured:
Assay type in all cases: functional
Staphylococcus aureus [1] = test: Antibacterial activity against Staphylococcus aureus NCIM 5021 at 200 ug/disk after 24 hrs by agar disk diffusion method; conditions: NCIM 5021, 24 h, read-out: IZ
Summary of the method: (§1)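 Agar disc diffusion on nutrient agar plates pre-inoculated with each bacterium. Sterile 6 mm filter-paper discs were moistened with compound in DMSO at the stated per-disc amount. Plates were incubated at 37 °C, and the growth-inhibition zone diameter was read after 24 h. Each determination was run in triplicate, and the mean of three independent readings is reported.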

Staphylococcus aureus [2] = test: Antibacterial activity against Staphylococcus aureus NCIM 5021 at 100 ug/disk after 24 hrs by agar disk diffusion method; conditions: NCIM 5021, 24 h, read-out: IZ; summary of the method: as §1
Klebsiella pneumoniae [3] = test: Antibacterial activity against Klebsiella pneumoniae NCIM 2957 at 100 ug/disk after 24 hrs by agar disk diffusion method; conditions: NCIM 2957, 24 h, read-out: IZ; summary of the method: as §1
Fusarium solani [4] = test: Antifungal activity against Fusarium solani NCIM 1330 at 100 ug/disk after 48 hrs by agar disk diffusion method; conditions: NCIM 1330, 48 h, read-out: IZ
Summary of the method: (§2)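 Fungal disc diffusion on nutrient agar plates pre-inoculated with each fungus. 6 mm sterile paper discs carried the compound in DMSO at the stated amount per disc. Plates were held at 37 °C, and inhibition-zone diameter was measured after 48 h. Values are the mean of three independent triplicate readings.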

Bacillus subtilis [5] = test: Antibacterial activity against Bacillus subtilis NCIM 2063 at 100 ug/disk after 24 hrs by agar disk diffusion method; conditions: NCIM 2063, 24 h, read-out: IZ; summary of the method: as §1
Curvularia lunata [6] = test: Antifungal activity against Curvularia lunata NCIM 716 at 200 ug/disk after 48 hrs by agar disk diffusion method; conditions: NCIM 716, 48 h, read-out: IZ; summary of the method: as §2
[7] = system: Radical scavenging activity; test: Antioxidant activity assessed as DPPH free radical scavenging activity at 100 uM after 20 mins
Summary of the method: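 DPPH scavenging: compound solutions were added to DPPH in dioxane/ethanol and kept at ambient temperature for 20 min. Absorbance was read at 517 nm. The test–control difference was expressed as percent DPPH radical scavenging.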

Klebsiella pneumoniae [8] = test: Antibacterial activity against Klebsiella pneumoniae NCIM 2957 at 200 ug/disk after 24 hrs by agar disk diffusion method; conditions: NCIM 2957, 24 h, read-out: IZ; summary of the method: as §1
Proteus vulgaris [9] = test: Antibacterial activity against Proteus vulgaris NCIM 2027 at 200 ug/disk after 24 hrs by agar disk diffusion method; conditions: NCIM 2027, 24 h, read-out: IZ; summary of the method: as §1
Fusarium solani [10] = test: Antifungal activity against Fusarium solani NCIM 1330 at 200 ug/disk after 48 hrs by agar disk diffusion method; conditions: NCIM 1330, 48 h, read-out: IZ; summary of the method: as §2
Proteus vulgaris [11] = test: Antibacterial activity against Proteus vulgaris NCIM 2027 at 100 ug/disk after 24 hrs by agar disk diffusion method; conditions: NCIM 2027, 24 h, read-out: IZ; summary of the method: as §1
Bacillus subtilis [12] = test: Antibacterial activity against Bacillus subtilis NCIM 2063 at 200 ug/disk after 24 hrs by agar disk diffusion method; conditions: NCIM 2063, 24 h, read-out: IZ; summary of the method: as §1
[13] = Antioxidant activity assessed as nitric oxide production at 100 uM after 120 mins by Griess reagent method
Summary of the method: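 Nitric oxide assay with Griess read-out. At intervals, 0.5 ml of incubation solution was mixed with 0.5 ml Griess reagent (1% sulfanilamide, 0.1% N-naphthylethylenediamine dihydrochloride, 2% o-phosphoric acid in water). The control received an equal amount of solvent and was handled identically.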

Aspergillus niger [14] = test: Antifungal activity against Aspergillus niger NCIM 596 at 100 ug/disk after 48 hrs by agar disk diffusion method; conditions: NCIM 596, 48 h, read-out: IZ; summary of the method: as §2
Curvularia lunata [15] = test: Antifungal activity against Curvularia lunata NCIM 716 at 100 ug/disk after 48 hrs by agar disk diffusion method; conditions: NCIM 716, 48 h, read-out: IZ; summary of the method: as §2
Aspergillus niger [16] = test: Antifungal activity against Aspergillus niger NCIM 596 at 200 ug/disk after 48 hrs by agar disk diffusion method; conditions: NCIM 596, 48 h, read-out: IZ; summary of the method: as §2

Row | SMILES | zone of inhibition at 200 µg/disc (Staphylococcus aureus [1]) | zone of inhibition at 100 µg/disc (Staphylococcus aureus [2]) | zone of inhibition at 100 µg/disc (Klebsiella pneumoniae [3]) | zone of inhibition at 100 µg/disc (Fusarium solani [4]) | zone of inhibition at 100 µg/disc (Bacillus subtilis [5]) | zone of inhibition at 200 µg/disc (Curvularia lunata [6]) | inhibition [7] | zone of inhibition at 200 µg/disc (Klebsiella pneumoniae [8]) | zone of inhibition at 200 µg/disc (Proteus vulgaris [9]) | zone of inhibition at 200 µg/disc (Fusarium solani [10]) | zone of inhibition at 100 µg/disc (Proteus vulgaris [11]) | zone of inhibition at 200 µg/disc (Bacillus subtilis [12]) | inhibition [13] | zone of inhibition at 100 µg/disc (Aspergillus niger [14]) | zone of inhibition at 100 µg/disc (Curvularia lunata [15]) | zone of inhibition at 200 µg/disc (Aspergillus niger [16])
1 | Cc1ccc(C(=O)CC(C(=O)c2ccc(C)cc2)C2C(N)=NN=C2N)cc1 (stereo unspecified) | 28 mm | 25 mm | 25 mm | 32 mm | 27 mm | 33 mm | 66.5% | 27 mm | 26 mm | 35 mm | 24 mm | 29 mm | 68.2% | 30 mm | 31 mm | 31 mm
2 | NC1=NC(=S)N=C(N)C1C(CC(=O)c1ccccc1)C(=O)c1ccccc1 (stereo unspecified) | 24 mm | 22 mm | 19 mm | 16 mm | 23 mm | 22 mm | 37.8% | 21 mm | 19 mm | 20 mm | 17 mm | 24 mm | 35.7% | 14 mm | 19 mm | 19 mm
3 | Cc1ccc(S(=O)(=O)CC(C2C(N)=NC(=O)N=C2N)S(=O)(=O)c2ccc(C)cc2)cc1 (stereo unspecified) | 23 mm | 21 mm | 17 mm | 13 mm | 22 mm | 18 mm | 28.1% | 19 mm | 18 mm | 16 mm | 16 mm | 24 mm | 27.9% | 11 mm | 16 mm | 15 mm
4 | Cc1ccc(S(=O)(=O)CC(C2C(N)=NN=C2N)S(=O)(=O)c2ccc(C)cc2)cc1 (stereo unspecified) | 29 mm | 27 mm | 23 mm | 30 mm | 26 mm | 33 mm | 59.4% | 26 mm | 25 mm | 35 mm | 22 mm | 28 mm | 60.5% | 28 mm | 31 mm | 31 mm
5 | CN1C(=N)C(C(CS(=O)(=O)c2ccc(Cl)cc2)S(=O)(=O)c2ccc(Cl)cc2)C(=N)N(C)C1=O (stereo unspecified) | 18 mm | 16 mm | 12 mm | 16 mm | 15 mm | 21 mm | 31.6% | 14 mm | 13 mm | 19 mm | 11 mm | 17 mm | 30.2% | 15 mm | 17 mm | 17 mm
6 | N=C1ON=C(N)C1C(CC(=O)c1ccccc1)C(=O)c1ccccc1 (stereo unspecified) | 26 mm | 23 mm | 23 mm | 30 mm | 24 mm | 32 mm | 42.3% | 25 mm | 24 mm | 31 mm | 21 mm | 27 mm | 43.5% | 27 mm | 30 mm | 29 mm
